Results: ChEMBL document CHEMBL1145820, “Design, synthesis, and evaluation of novel boronic-chalcone derivatives as antitumor agents” (J Med Chem, 2003)
pIC50: −log10 of the molar value.

Experiments:
Assay type in all cases: functional, cell-based
[1] = system: MDA-MB-231; test: Inhibitory activity against MDA-MB-231 human breast cell line
In short: (§1)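 Cells kept in DMEM with 5% FBS, 2 mM glutamine and penicillin/streptomycin at 37 °C, 5% CO2. Cells plated and attached for 24 h, then exposed to 0.5-100 µM compound (10 mM DMSO stocks) for 96 h in quadruplicate wells. MTT (1 mg/mL, serum-free medium) was added for 4 h, formazan dissolved in DMSO:ethanol 1:1, and A540 read. IC50 taken from log plots of percent of control; two runs.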

[2] = system: MCF-12A; test: Inhibitory activity against MCF-12A human breast cell line
[3] = system: MCF7; test: Inhibitory activity against Wt-MCF7 human breast cell line; in short: as §1
[4] = system: MCF-10A; test: Inhibitory activity against MCF-10A human breast cell line
[5] = system: MDA-MB-435; test: Inhibitory activity against MDA-MB-435 human breast cell line
In short: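 Cells kept in IMEM with 5% FBS and 2 mM glutamine at 37 °C, 5% CO2. After 24 h attachment, cells were exposed in quadruplicate wells to 0.5-100 µM compound (10 mM DMSO stocks) for 96 h. Read-out was MTT (1 mg/mL, 4 h), with formazan dissolved in DMSO:ethanol and absorbance at 540 nm. IC50 came from log plots of percent of control vs concentration; assayed twice.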

| SMILES | pIC50 [1] | pIC50 [2] | pIC50 [3] | pIC50 [4] | pIC50 [5] |
| --- | --- | --- | --- | --- | --- |
| O=C(/C=C/c1ccc(I)cc1)c1ccc(OCB(O)O)cc1 | 4.96 | 4.00 | 5.02 | 4.42 | 4.74 |
| O=C(/C=C/c1ccc(Cl)c(Cl)c1)c1ccc(B(O)O)cc1 | 5.02 | 4.96 | 5.30 | 4.74 | 5.46 |
| O=C(/C=C/c1ccc(I)cc1)c1ccc(B(O)O)cc1 | 5.06 | 4.20 | 5.15 | 4.12 | 5.00 |
| O=C(/C=C/c1ccc(F)c(Br)c1)c1ccc(B(O)O)cc1 | 5.02 | 4.42 | 5.07 | 4.77 | 5.06 |
| O=C(/C=C/c1ccc(F)c(Cl)c1)c1ccc(B(O)O)cc1 | 5.07 | 4.66 | 5.22 | 4.60 | 4.80 |
| O=C(/C=C/c1ccc(F)c(F)c1)c1ccc(B(O)O)cc1 | 5.06 | 4.41 | 5.11 | 4.74 | 5.06 |
| O=C(/C=C/c1ccc(I)cc1)c1ccc(O)cc1 | 5.10 | 4.52 | 5.15 | 4.82 | 5.35 |
| O=C(/C=C/c1ccccc1)c1ccc[nH]1 | 4.82 | 4.42 | 5.05 | 4.20 | 4.82 |
| O=C(O)COc1ccc(C(=O)/C=C/c2ccc(Cl)c(Cl)c2)cc1 | 5.05 | 4.82 | 4.89 | 4.89 | 5.05 |
| O=C(O)COc1ccc(/C=C/C(=O)c2ccc(Cl)c(Cl)c2)cc1 | 4.74 | 4.55 | 4.82 | 4.92 | 4.89 |
| O=C(/C=C/c1ccc(B(O)O)cc1)c1ccc[nH]1 | 4.64 | 4.22 | 4.72 | 4.42 | 4.82 |
| O=C(O)COc1ccc(C(=O)/C=C/c2ccc(I)cc2)cc1 | 4.36 | 4.42 | 5.05 | 4.36 | 4.74 |
| O=C(/C=C/c1ccc(B(O)O)cc1)c1ccc(Cl)c(Cl)c1 | 5.10 | 4.82 | 5.26 | 4.74 | 5.40 |
